Bioassay records: PubChem BioAssay, several laboratories
Shown are actives, neighbours in structure and some others; about 4% of the full set was active somewhere.
OX1R antag-1 = antagonists of human orexin 1 receptor; actives 0.43% (n = 330,000); CHO/OX1R cells, Fluo-8 calcium fluorescence, orexin A; inhibition, % at 5 µM; O43613;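 active means inhibition above its plate's threshold, mean inhibition of all tested compounds on the plate plus 3 SD, cut at about 37% in these data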;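 further: 0% = orexin A challenge wells and 100% = SB-334867-A antagonist wells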
OX1R antag-2 = OX1R (human) antagonism | OX1R-expressing cells, FRET antagonist read-out | inhibition, % at 6.6 µM | O43613 | actives 1.8% (n = 330,000); in the data active means inhibition mostly above about 38%, no sharp cut-off; inactive means mostly below about 40%;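 further: 0% = agonist challenge alone and 100% = reference antagonist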
TAAR1 ag = human TAAR1 agonism; activation, % at 3 µM; CHO RD-HGA16 TAAR1, Fluo-8 calcium fluorescence; vehicle wells 0%, saturating PEA agonist 100%; actives 0.99% (n = 360,000);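 active means activation above the mean activation of all test compounds in the run plus 3 SD, cut at about 38% in these data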
Target sequence (Q96RJ0 whole entry, looked up): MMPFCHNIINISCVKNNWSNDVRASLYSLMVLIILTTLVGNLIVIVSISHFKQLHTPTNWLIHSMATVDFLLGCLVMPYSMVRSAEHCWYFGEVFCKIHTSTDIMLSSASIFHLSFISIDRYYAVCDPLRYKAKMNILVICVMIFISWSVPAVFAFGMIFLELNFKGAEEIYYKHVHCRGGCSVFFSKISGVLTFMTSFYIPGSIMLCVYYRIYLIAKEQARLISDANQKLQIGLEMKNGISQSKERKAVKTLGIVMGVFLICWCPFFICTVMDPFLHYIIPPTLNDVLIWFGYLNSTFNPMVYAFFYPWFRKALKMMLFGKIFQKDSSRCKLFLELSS
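Test system: RD-HGA16 (CHO) cells co-expressing Gα16 and hTAAR1 | Doses: Single dose, 3 µM | Schedule: 17-24 h seeding, 75 min 37 °C dye, 30 min RT | Evaluation: % activation from peak over basal fluorescence ratio, DMSO-to-PEA scaled | Technique: Kinetic Fluo-8 calcium fluorescence | Benchmarks: Low control DMSO, high control PEA (EC100)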
TAAR1 antag = human TAAR1 antagonism; CHO RD-HGA16 TAAR1, Fluo-8 calcium fluorescence, antagonist; actives 1.5% (n = 360,000); AID 624466; Q96RJ0; inhibition, % at 3 µM;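 active means inhibition above a per-plate cutoff, the mean inhibition of test compounds on that plate plus 3 SD, cut at about 49% in these data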;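 further: 0% = DMSO plus EC80 beta-PEA response and 100% = DMSO alone without agonist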
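test system = CHO RD-HGA16 cells bearing hTAAR1 | replication = singlicate | controls = DMSO-only wells and EC80 β-PEA-stimulated wells | reagent = EC80 β-phenethylamine stimulus | read-out basis = percent inhibition of PEA-evoked calcium signal, max/basal emission ratio | schedule = seeding 17-24 h prior, 75-min 37 °C, 30-min RT dye loading | signal = kinetic Fluo-8 calcium fluorescence measurement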
NTR1 agonist = agonists of human neurotensin receptor NTR1 | P30989 | NTR1-U2OS beta-arrestin-GFP spot imaging, agonist mode | activation, % at 20 µM | actives 0.17% (n = 330,000);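 active means activation at or above 40% of the spot to cytoplasm intensity ratio, with at least 20 cells analyzed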;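 further: 0% = DMSO without peptide and 100% = 100 nM NTR1 peptide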
Target sequence (P30989 whole entry, looked up): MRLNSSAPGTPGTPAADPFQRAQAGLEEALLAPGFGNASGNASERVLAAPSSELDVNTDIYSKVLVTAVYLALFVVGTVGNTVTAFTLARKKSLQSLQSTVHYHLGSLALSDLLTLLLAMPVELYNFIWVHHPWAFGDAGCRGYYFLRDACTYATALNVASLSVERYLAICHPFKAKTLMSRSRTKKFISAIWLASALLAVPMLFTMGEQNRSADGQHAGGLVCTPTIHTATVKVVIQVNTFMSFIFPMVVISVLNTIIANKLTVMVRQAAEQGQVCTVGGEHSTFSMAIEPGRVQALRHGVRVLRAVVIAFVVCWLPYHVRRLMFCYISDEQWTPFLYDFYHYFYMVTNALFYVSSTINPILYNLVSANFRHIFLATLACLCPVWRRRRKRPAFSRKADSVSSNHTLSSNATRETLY
CHO parental Ca = counter-screen: ATP calcium response change in parental CHO cells; actives 0.63% (n = 330,000); parental CHO-K1, ATP-induced calcium, Fluo-8 fluorescence; AID 463079; inhibition, % at 5.6 µM;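 active means inhibition above that plate's mean sample inhibition plus 3 SD, cut at about 26% in these data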;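 further: 0% = ATP-challenged DMSO wells and 100% = DMSO wells without ATP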
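Test system: parental CHO cells; detection: calcium-sensitive Fluo-8 fluorescence; evaluation: percent inhibition of calcium signal; also added: ATP as calcium-mobilizing challenge; repeats: one well per compound; control set: ATP-challenged DMSO wells low, unchallenged DMSO wells high; compound: single nominal dose of 5.6 µM per compound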
Starred values were filed as active, the others as inactive; . = no result shown.

SMILES | OX1R antag-1 | OX1R antag-2 | TAAR1 ag | TAAR1 antag | NTR1 agonist | CHO parental Ca
CC(C)(C)OC(=O)C[C@@H]1C/C=C\C[C@H](CC(=O)N(CCO)Cc2ccccc2)C(=O)N[C@H](C(C)(C)C)COC1=O | -7.0 | 11.8 | 8.8 | 6.3 | 0.2 | -11.2
Cc1cccc(N2CCN(C(=O)C3CC(=O)N(c4ccc5c(c4)OCCO5)C3)CC2C)c1 (stereo not given) | 0.8 | -3.7 | 17.1 | 55.1* | 1.7 | -14.1
O=C(N[C@H](Cc1ccccc1)C(=O)N(CCC1=CCCCC1)CC1CC1)[C@H]1O[C@@H](n2ccc(=O)[nH]c2=O)[C@H](O)[C@@H]1O | . | . | 0.1 | -4.6 | . | .
Cc1cc(C)n2nc(Nc3ccccc3)cc2n1 | -1.6 | 48.7* | -0.5 | -10.3 | 1.1 | -19.7
N#Cc1cc([N+](=O)[O-])ccc1NC(=O)COC(=O)C1CCC(=O)N1 (stereo not given) | -13.7 | 42.5* | 0.1 | 3.6 | 3.5 | -5.0
N#Cc1cccc(S(=O)(=O)NCC(=O)OCC(=O)c2ccc[nH]2)c1 | -4.7 | 15.8 | 2.4 | -25.1 | 0.0 | 11.0
O=C(CCCN1C(=O)S/C(=C\c2ccccc2)C1=O)NNC(=O)c1ccccc1O | 0.6 | 56.4* | 6.8 | 7.7 | 1.1 | 6.5
COc1ccc(NC(=O)c2cc(-c3ccncc3)nc3ccccc23)c(OC)c1 | -33.6 | 7.1 | 12.4 | 42.5 | -0.9 | -24.6
Cc1ccc(SCC(=O)OCC(=O)N(C)CC(=O)Nc2ccc(F)cc2)cc1C | -25.7 | 16.9 | 112.7* | 42.4 | -0.7 | -24.8
COC(C(=O)Nc1ccc(F)cc1)c1ccccc1 (stereo not given) | -16.8 | 10.9 | 4.0 | 2.5 | 0.9 | -21.6
Cc1ccc(Nc2nc(CSc3nnc(-c4ccccc4)n3C)cs2)cc1 | -25.3 | 24.4 | -0.5 | -8.1 | 5.0 | -11.8
CCCC(=O)Nc1c2c(nn1-c1ccc([N+](=O)[O-])cc1)CS(=O)(=O)C2 | -9.6 | 20.9 | 1.9 | -2.8 | -1.5 | -4.6
O=C1C=CC(=O)N1c1cccc(-c2ccccc2)c1 | 44.8* | 24.0 | 14.8 | 68.7* | 9.6 | 26.9
CC(Cc1cccs1)NC(=S)Nc1ccc(Cl)cc1 (stereo not given) | 0.8 | 59.6* | 12.7 | 11.7 | 2.2 | 18.5
Fc1ccccc1COc1cccc(/C=N/n2cnnc2)c1 | -16.9 | 14.3 | 6.0 | 15.2 | -4.8 | -4.0
Cc1ccc2nc(C(Cl)(Cl)Cl)nc(N/N=C/c3ccncc3)c2c1 | -11.1 | 16.4 | 4.1 | -12.5 | -0.9 | -11.3
CCn1ncc2c(=O)c(C(=O)c3ccccc3)c[nH]c21 | . | . | -0.8 | 9.1 | . | .
COc1ccc([C@H]2CC(=O)C=C(c3cccc(OC)c3)C2)cc1 | -7.0 | 4.5 | 1.6 | 29.5 | 12.2 | -29.4
CCCCc1c(-c2cccc(Br)c2)ncn1CCc1ccccc1OC | . | . | 42.5* | 43.4 | . | .
O=C(Nc1ccccc1C(=O)NCCc1ccc(O)cc1)c1ccco1 | -12.5 | 8.0 | 34.1 | 41.2 | -0.8 | -2.5
COc1cc2ccccc2cc1C(=O)Nc1cc(C)ccn1 | -14.9 | 53.1* | -2.1 | 14.2 | 1.4 | -23.7
Cc1cccc(Cl)c1NC(=O)N(C)c1ccccc1 | . | . | 0.9 | 3.3 | . | .
O=C(COC(=O)c1cc([N+](=O)[O-])ccc1N1CCOCC1)Nc1ccc(Cl)cc1 | -13.9 | 52.4* | 1.8 | 14.5 | 0.4 | -0.9
Cc1ccc(C23CC4CC(CC(C(=O)N(C)C)(C4)C2)C3)cc1 | -42.4 | -1.2 | -0.5 | -14.6 | 4.3 | -13.0
Cc1ccc(SCC(=O)N(Cc2nc(-c3ccccc3)no2)C(C)C)cc1 | 35.1 | 62.5 | 6.5 | 21.0 | 6.8 | 45.8*
SMILES | OX1R antag-1 | OX1R antag-2 | TAAR1 ag | TAAR1 antag | NTR1 agonist | CHO parental Ca
COc1cccc(NC(=S)NC(C)c2ccc(OC)c(OC)c2)c1 (stereo not given) | -15.6 | 75.1* | 8.0 | 2.2 | -1.0 | -10.8
COc1cccc(CNC(=S)Nc2ccc3c(c2)c(=O)n(C)n3Cc2ccccc2)c1 | . | . | 1.3 | 3.3 | . | .
COc1c(OC(C)=O)ccc(/C=C/c2ccc3ccccc3n2)c1[N+](=O)[O-] | 1.9 | 42.2* | 9.3 | 17.3 | 14.9 | -6.5
Cc1nc(N)sc1C(=O)N/N=C/c1ccccc1[N+](=O)[O-] | -14.9 | 31.0 | 8.7 | 3.2 | 0.6 | -10.0
CCOC(=O)/C=C1/SCC(=O)N1CC(=O)c1ccc[nH]1 | . | . | -0.3 | -9.3 | . | .
Cc1nn(Cc2cccc(F)c2)c(C)c1NC(=O)c1ccc(COc2ccccc2Cl)cc1 | 14.3 | 14.9 | 4.8 | 101.4* | -1.7 | 6.1
N/C(=N\OC(=O)c1cc([N+](=O)[O-])ccc1Cl)c1ccccn1 | -6.9 | 46.2 | 10.2 | -20.2 | 1.2 | -5.4
CCCc1nc2ccccc2c(C(=O)OCC(=O)Nc2cccc(S(=O)(=O)N3CCOCC3)c2)c1CC | -4.7 | 19.2 | 2.8 | 51.6* | 15.9 | 6.1
COc1ccc(-c2cc(C(=O)OCC(=O)N3CCOCC3)c3ccccc3n2)cc1 | 27.4 | 55.1* | 6.7 | -3.8 | 1.5 | -20.8
Cc1nc(SCc2nc3ccccc3[nH]2)c2oc3ccc(Br)cc3c2n1 | -23.3 | 14.7 | -0.8 | 1.5 | 0.8 | -32.6
CN(C)S(=O)(=O)c1ccc(N2CCCC2)c(C(=O)OCC(=O)N2CCN(c3ccccc3)CC2)c1 | -30.9 | 20.4 | 0.9 | -1.8 | 2.7 | -11.9
Cc1ccc(NC(=O)Nc2ccc(F)c(Cl)c2)cc1 | 8.0 | 37.6 | 8.2 | -4.3 | 2.5 | 68.7*
COc1ccccc1CN(Cc1cc2cc(C)ccc2[nH]c1=O)Cc1nnnn1Cc1ccco1 | 3.7 | 71.8* | 15.2 | 30.9 | 3.3 | -20.6
CCOc1ccc(/C=N/NC(=O)c2ccccc2C)cc1CN1CC2CC(C1)c1cccc(=O)n1C2 (stereo not given) | -20.2 | 29.2 | 0.6 | 2.0 | 1.4 | -31.7
Cc1[nH]c2ccccc2c1CC(=O)Nc1ccc(N(C)c2cccnc2)c(-c2ccc(F)c(F)c2)c1 | . | . | 4.1 | -2.2 | . | .
C[C@H](CO)N1C[C@H](C)[C@H](CN(C)S(=O)(=O)c2ccc(F)cc2)OCc2cnnn2CCCC1=O | . | . | 6.4 | -6.7 | . | .
O=C(CCN1C(=O)C2CC=CCC2C1=O)Nc1nc(-c2ccc(F)c(F)c2)cs1 (stereo not given) | 21.9 | 4.0 | 31.0 | 60.3* | 3.2 | 6.1
O=C(N/N=C/c1cccc([N+](=O)[O-])c1)c1cc[n+](CCO)cc1 | -3.8 | 69.0* | -0.2 | -8.3 | -0.6 | 0.6
O=C(NCc1cccc(Cl)c1)c1cc(COc2ccc3ncccc3c2)on1 | 41.7* | 53.2 | 19.0 | 21.6 | 1.4 | 67.1*
O=C(O)c1ccc(Nc2ccc([N+](=O)[O-])c3nonc23)cc1 | . | . | -0.2 | -2.7 | 1.6 | .
COc1ccc(N=C2SC(CC(=O)Nc3ccccc3)C(=O)N2CCc2ccccn2)cc1 (stereo not given) | 16.5 | 69.2* | 3.3 | 2.8 | 4.3 | -5.4
CCCCN1C(=O)C(=O)N(CC(=O)Nc2cc(S(=O)(=O)N(C)C)ccc2C)C1=O | 0.7 | 13.7 | 3.5 | -18.3 | -1.0 | -2.1
